The nature of series [1]: AUC (0 to infinity) in Sprague-Dawley rat at 1 mg/kg, iv administered as single dose measured after 24 to 48 hrs. The format is ADME, organism-based. Details: time infinity, dose 1 mg/kg, route intravenous. Particulars: plasma. The procedure, abridged: (§1)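 Sprague-Dawley rats (n = 3) were fasted overnight (minimum 12 h) and given a single dose, iv 1 mg/kg or oral 10 mg/kg, in sterile water. Samples were taken over 24–48 h. PK parameters came from noncompartmental analysis.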

The nature of series [2]: Clearance in Sprague-Dawley rat at 1 mg/kg, iv administered as single dose measured after 24 to 48 hrs. The format is ADME, organism-based. Details: dose 1 mg/kg, route intravenous. To be noted: in vivo. The procedure, abridged: as §1
A short description of series [3]: Apparent volume of distribution in Sprague-Dawley rat at 1 mg/kg, iv administered as single dose measured after 24 to 48 hrs. Particulars: in vivo.
The nature of series [4]: Elimination half life in Sprague-Dawley rat at 1 mg/kg, iv administered as single dose. Particulars: in vivo, read-out: beta t1/2 (converted). It counts as ADME, organism-based. More on the design: dose 1 mg/kg, route intravenous. The essentials:
as §1

Series [5] deals with Rattus norvegicus. Kind of series: Oral bioavailability in Sprague-Dawley rat at 10 mg/kg administered as single dose. Particulars: in vivo. It counts as ADME, organism-based. The essentials: as §1
In series [6] the test system is Staphylococcus aureus. Kind of series: Antimicrobial activity against tetracycline-susceptible Staphylococcus aureus isolate 101 by CLSI dilution method. It counts as functional.
The subject of series [7] is Staphylococcus aureus. Description: Antimicrobial activity against methicillin-, tetracycline-resistant Staphylococcus aureus isolate 161 harboring tetM gene by CLSI dilution method. It counts as functional.
The test system of series [8] is Staphylococcus aureus. Kind of series: Antimicrobial activity against tetracycline-resistant Staphylococcus aureus isolate 158 harboring tetK gene by CLSI dilution method. It counts as functional.
The subject of series [9] is Enterococcus faecalis. Description: Antimicrobial activity against tetracycline-susceptible Enterococcus faecalis isolate 103 by CLSI dilution method. The format is functional. The procedure, abridged: (§2)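 Broth microdilution per CLSI in fresh cation-adjusted Mueller Hinton broth, kept at 4 °C before testing, with defibrinated horse blood added as appropriate. Strains were from ATCC. MIC in µg/mL. Runs were accepted when comparator antibiotics against ATCC quality-control strains fell within recommended ranges.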

The subject of series [10] is Enterococcus faecalis. Description: Antimicrobial activity against tetracycline-resistant Enterococcus faecalis isolate 159 harboring […] gene by CLSI dilution method. The format is functional.
For series [11], the system named is Streptococcus pneumoniae. Description: Antimicrobial activity against tetracycline-susceptible Streptococcus pneumoniae isolate 106 by CLSI dilution method. It counts as functional. The essentials:
as §2

Series [12] concerns Streptococcus pneumoniae. Description: Antimicrobial activity against tetracycline-resistant Streptococcus pneumoniae isolate 160 harboring tetM gene by CLSI dilution method. It counts as functional.
The subject of series [13] is Escherichia coli. Kind of series: Antimicrobial activity against tetracycline-susceptible Escherichia coli isolate 107 by CLSI dilution method. The format is functional. The essentials:
as §2

In series [14] the test system is Escherichia coli. Description: Antimicrobial activity against tetracycline-resistant Escherichia coli isolate 155 harboring tetA gene by CLSI dilution method. It counts as functional.
For series [15], the system named is Acinetobacter baumannii. Kind of series: Antimicrobial activity against tetracycline-susceptible Acinetobacter baumannii isolate 110 by CLSI dilution method. The format is functional. The essentials: as §2
Series [16] relates to Pseudomonas aeruginosa. Kind of series: Antimicrobial activity against tetracycline-susceptible Pseudomonas aeruginosa isolate 111 by CLSI dilution method. The format is functional. The essentials: as §2
The test system of series [17] is Enterobacter cloacae. Description: Antimicrobial activity against tetracycline-susceptible Enterobacter cloacae isolate 108 by CLSI dilution method. The format is functional. The essentials: as §2
Series [18] relates to Klebsiella pneumoniae. Description: Antimicrobial activity against tetracycline-susceptible Klebsiella pneumoniae isolate 109 by CLSI dilution method. The format is functional. The essentials: as §2
In series [19] the test system is Klebsiella pneumoniae. Description: Antimicrobial activity against tetracycline-resistant Klebsiella pneumoniae isolate 153 harboring tetA gene by CLSI dilution method. The format is functional.
Series [20] deals with Staphylococcus aureus. Description: Antimicrobial activity against tetracycline-susceptible Staphylococcus aureus Smith isolate 100 by CLSI dilution method. It counts as functional.
A short description of series [21]: Cmax in Sprague-Dawley rat at 1 mg/kg, iv administered as single dose measured after 24 to 48 hrs. The format is ADME, organism-based. Details: dose 1 mg/kg, route intravenous. To be noted: in vivo. The procedure, abridged: as §1

≈ marks a conversion by molar mass, not a printed value. Bounds are passed on as bounds.

`COc1c2c(c(O)c3cc(CN4CC(F)C4)ccc13)C(=O)C1=C(O)[C@]3(O)C(=O)C(C(N)=O)=C(O)[C@@H](N(C)C)[C@@H]3C[C@@H]1C2`: in series [1], the AUC(0-inf) (in general, total exposure, with the tail of the curve extrapolated) came to 451 ng·h/mL. For the same compound, the clearance (as a rule, a measure of how efficiently the substance is removed, as volume per time) in series [2] amounted to 63.9 mL/min/kg. Besides, the Vd in [3] worked out at 5.06 L/kg. Besides, the half-life in series [4] is 1.5 h. In series [5], this compound returned an F of 17.7%. Besides, the MIC – broadly, the smallest concentration in the dilution series that meets the test's criterion for growth inhibition – in series [6] came to 0.25 µg/mL (≈ 0.43 µM); in series [7] it was 1 µg/mL (≈ 1.72 µM); in series [8], 0.125 µg/mL (≈ 0.215 µM); in series [9], 0.125 µg/mL (≈ 0.215 µM); in [10] it was 2 µg/mL (≈ 3.44 µM); in series [11] it was 0.0156 µg/mL (≈ 0.0268 µM). Besides, the MIC in series [12] was 0.0313 µg/mL (≈ 0.0538 µM); in series [13] it was 2 µg/mL (≈ 3.44 µM); in series [14] it was 8 µg/mL (≈ 13.8 µM); in series [15], 0.25 µg/mL (≈ 0.43 µM); in [16], 32 µg/mL (≈ 55 µM); in [17] it was 8 µg/mL (≈ 13.8 µM). Moreover, the MIC turned out to be 4 µg/mL (≈ 6.88 µM) in [18], 8 µg/mL (≈ 13.8 µM) in series [19] and 1 µg/mL (≈ 1.72 µM) in [20]. For the same compound, the peak level in series [21] (Cmax) was 237 ng/mL.
For `CC(=O)NC1CN(Cc2ccc3cc4c(c(O)c3c2)C(=O)C2=C(O)[C@]3(O)C(=O)C(C(N)=O)=C(O)[C@@H](N(C)C)[C@@H]3C[C@@H]2C4)C1`, the minimal inhibitory concentration (MIC) turned out to be 2 µg/mL (≈ 3.39 µM) in series [6]; 8 µg/mL (≈ 13.5 µM) in series [7]; 2 µg/mL (≈ 3.39 µM) in series [8]; 2 µg/mL (≈ 3.39 µM) in series [9]; 16 µg/mL (≈ 27.1 µM) in series [10]; 0.25 µg/mL (≈ 0.423 µM) in series [11]. Also, the MIC in series [12] is 2 µg/mL (≈ 3.39 µM); in series [13] it was 4 µg/mL (≈ 6.77 µM); in series [14] it was 16 µg/mL (≈ 27.1 µM); in [15], 16 µg/mL (≈ 27.1 µM); in [16], above 32 µg/mL; in [17], 8 µg/mL (≈ 13.5 µM). The MIC in series [18] and in series [19] was 16 µg/mL (≈ 27.1 µM) in each case.
As to `CN(C)Cc1ccc2cc3c(c(O)c2c1)C(=O)C1=C(O)[C@]2(O)C(=O)C(C(N)=O)=C(O)[C@@H](N(C)C)[C@@H]2C[C@@H]1C3`, the MIC stood at 0.25 µg/mL (≈ 0.479 µM) in series [6]; 1 µg/mL (≈ 1.92 µM) in series [7]; 0.25 µg/mL (≈ 0.479 µM) in series [8]; 0.25 µg/mL (≈ 0.479 µM) in series [9]; 1 µg/mL (≈ 1.92 µM) in series [10]; 0.0313 µg/mL (≈ 0.06 µM) in [11]. For the same compound, the MIC in series [12] is 0.125 µg/mL (≈ 0.24 µM); in series [13] it was 1 µg/mL (≈ 1.92 µM); in series [14] it was 4 µg/mL (≈ 7.67 µM); in series [15] it was 2 µg/mL (≈ 3.83 µM); in [16] it was above 32 µg/mL; in series [17] it was 2 µg/mL (≈ 3.83 µM). Moreover, the MIC in [18] is 2 µg/mL (≈ 3.83 µM); in series [19] it was 4 µg/mL (≈ 7.67 µM).
As for `COc1c2c(c(O)c3cc(CN4CCCC4)ccc13)C(=O)C1=C(O)[C@]3(O)C(=O)C(C(N)=O)=C(O)[C@@H](N(C)C)[C@@H]3C[C@@H]1C2`, the MIC in series [6] turned out to be 0.25 µg/mL (≈ 0.433 µM); in [7], 2 µg/mL (≈ 3.46 µM); in series [8], 0.125 µg/mL (≈ 0.216 µM); in [9] it was 0.25 µg/mL (≈ 0.433 µM); in [10], 4 µg/mL (≈ 6.92 µM); in series [11] it was 0.0156 µg/mL (≈ 0.027 µM). Also, the MIC was 0.25 µg/mL (≈ 0.433 µM) in series [12]; 1 µg/mL (≈ 1.73 µM) in series [13]; 8 µg/mL (≈ 13.8 µM) in [14]; 1 µg/mL (≈ 1.73 µM) in series [15]; 16 µg/mL (≈ 27.7 µM) in series [16]; 4 µg/mL (≈ 6.92 µM) in series [17]. For the same compound, the MIC was 4 µg/mL (≈ 6.92 µM) in series [18] and 8 µg/mL (≈ 13.8 µM) in [19].
With `CNc1c2c(c(O)c3cc(CN4CCC4)ccc13)C(=O)C1=C(O)[C@]3(O)C(=O)C(C(N)=O)=C(O)[C@@H](N(C)C)[C@@H]3C[C@@H]1C2`, the MIC worked out at 2 µg/mL (≈ 3.55 µM) in [6]; 8 µg/mL (≈ 14.2 µM) in series [7]; 2 µg/mL (≈ 3.55 µM) in series [8]; 4 µg/mL (≈ 7.11 µM) in [9]; 8 µg/mL (≈ 14.2 µM) in series [10]; 0.25 µg/mL (≈ 0.444 µM) in series [11]. Also, the MIC is 1 µg/mL (≈ 1.78 µM) in series [12]; 4 µg/mL (≈ 7.11 µM) in [13]; above 32 µg/mL in [14]; above 32 µg/mL in series [15]; above 32 µg/mL in series [16]; 32 µg/mL (≈ 56.9 µM) in series [17]. For the same compound, the MIC is 32 µg/mL (≈ 56.9 µM) in series [18] and above 32 µg/mL in [19].

The values are drawn from ChEMBL document CHEMBL1781932 (J Med Chem, 2011).
